Measured values of several laboratories.
KIT L576P: Mast/stem cell growth factor receptor Kit (KIT, Homo sapiens, UniProt P10721, L576P)
KIT D816V: Mast/stem cell growth factor receptor Kit (KIT, Homo sapiens, UniProt P10721, D816V)
KIT V559D: Mast/stem cell growth factor receptor Kit (KIT, Homo sapiens, UniProt P10721, V559D)
KIT A829P: Mast/stem cell growth factor receptor Kit (KIT, Homo sapiens, UniProt P10721, A829P)
KIT V559D/V654A: Mast/stem cell growth factor receptor Kit (KIT, Homo sapiens, UniProt P10721, V559D/V654A)
KIT autoinhibited: Mast/stem cell growth factor receptor Kit, autoinhibited (KIT, Homo sapiens, UniProt P10721)
KIT: Mast/stem cell growth factor receptor Kit (KIT, Homo sapiens, UniProt P10721)
KIT T670I/V559D: Mast/stem cell growth factor receptor Kit (KIT, Homo sapiens, UniProt P10721, T670I/V559D)

Compound	target	assay	conditions	remaining binding [%]
Cc1cnc(Nc2ccc(C(=O)N3CCC(N4CCCC4)CC3)cc2)nc1-c1cc2ccccc2s1	KIT L576P	binding, competition with immobilised ligand	1 µM	1
O=C(Nc1c[nH]nc1C(=O)NC1CCNCC1)c1cc(F)cc(F)c1	KIT D816V	binding, competition with immobilised ligand	1 µM	100
N[C@@H]1CCN(c2nccc(-c3cnn4ncccc34)n2)C1	KIT V559D	binding	1 µM	100
O=C(N1CCS(=O)(=O)CC1)N1C[C@H](c2ccc(OC(F)(F)F)cc2)C[C@H](c2nc(C3CC3)no2)C1	KIT A829P	cell-free assay, competition with immobilised ligand	1 µM	100
F[C@@H]1CCN(c2nccc(-c3cnn4ncccc34)n2)C1	KIT L576P	binding	1 µM	92
O=C(c1ccc(Nc2ncc(Cl)c(-c3ccc(Cl)s3)n2)cc1)N1CCC(N2CCCC2)CC1	KIT V559D/V654A	binding, competition with immobilised ligand	1 µM	9.3
COc1ccc2c(c1)O[C@@H](c1ccc(OC)c(OC)c1)C[C@H]2NC(=O)C1(c2ccc3c(c2)OC(F)(F)O3)CC1	KIT A829P	cell-free assay, competition with immobilised ligand	1 µM	75
CN(C)c1nccc(-c2cnn3ncccc23)n1	KIT autoinhibited	binding	1 µM	88
C[C@@H]1CN(c2ccc3ncc(-c4ccc5[nH]nc(C6CC6)c5c4)n3n2)C[C@H](C)O1	KIT	binding, competition with immobilised ligand	0.5 µM	50
CCC(=O)N[C@H]1CC[C@@H](C(=O)N(C)c2ccc(-c3nc4ccccc4o3)cc2)C1	KIT D816V	cell-free assay, competition with immobilised ligand	1 µM	86
CN(C)c1nccc(-c2cnc3ncccn23)n1	KIT V559D	binding	1 µM	81
O=C(c1ccc(Nc2ncc(Cl)c(-c3cc4ccccc4s3)n2)cc1)N1CCC(N2CCCC2)CC1	KIT D816V	binding, competition with immobilised ligand	1 µM	13
COc1cc(-c2cn(C3CCc4c(F)cccc4N(CC(F)(F)F)C3=O)nn2)ccc1-n1cnc(C)c1 (stereo not shown)	KIT L576P	cell-free assay, competition with immobilised ligand	1 µM	100
Cc1nc(NC(=O)N2CCC[C@H]2C(N)=O)sc1-c1ccnc(C(C)(C)C(F)(F)F)c1	KIT autoinhibited	binding, competition with immobilised ligand	10 µM	100
NS(=O)(=O)c1cc(NC(=O)C2(c3ccccc3Cl)CC2)ccc1Oc1cccc(Cl)c1	KIT A829P	cell-free assay, competition with immobilised ligand	1 µM	69
O=C(NCCCN1CCOCC1)c1ccc(Nc2nccc(-c3cc4ccccc4s3)n2)cc1	KIT A829P	binding, competition with immobilised ligand	1 µM	36
Cc1cnn2ncc(-c3ccnc(N(C)C)n3)c2c1	KIT D816V	binding	1 µM	100
c1cncc(-c2cccc(Nc3nccc(NC4CCCCC4)n3)c2)c1	KIT L576P	binding, competition with immobilised ligand	10 µM	0
O=C(NCc1ncc(C(F)(F)F)cc1Cl)c1ccc2c(c1)C1(CCS(=O)(=O)CC1)[C@H](C1CC1)N2S(=O)(=O)c1ccc(F)cc1	KIT	cell-free assay, competition with immobilised ligand	1 µM	100

Compound	target	assay	conditions	remaining binding [%]
CNC(=O)[C@@H]1CC[C@@H](n2c(-c3ccc4cnccc4c3)nc3ccc(C(=O)NCc4cccc(C(N)=O)c4)cc32)C1	KIT V559D	binding, competition with immobilised ligand	1 µM	100
N#Cc1ccccc1CSc1nnc2c(n1)[nH]c1ccccc12	KIT D816V	binding, competition with immobilised ligand	10 µM	75
COc1cnc(Nc2cccc(S(N)(=O)=O)c2)nc1N1CCN(c2ccccc2)C(=O)C1	KIT V559D/V654A	binding, competition with immobilised ligand	1 µM	97
O=C(NCCCN1CCOCC1)c1ccc(Nc2ncc(Cl)c(-c3ccc(Cl)s3)n2)cc1	KIT V559D	binding, competition with immobilised ligand	1 µM	0.05
CO[C@@H](C)c1c(Nc2ccc([C@@H](N(C)C(=O)C3CCS(=O)(=O)CC3)C(F)(F)F)cc2)cnc2cc(Cl)nn12	KIT T670I/V559D	cell-free assay, competition with immobilised ligand	1 µM	82
CN1CCN(c2ccc(Nc3nccc(-c4ccccc4)n3)cc2C(F)(F)F)CC1	KIT T670I/V559D	binding	10 µM	0.15
COc1ncc2cc3ccccc3nc2c1C#N	KIT V559D	cell-free assay, competition with immobilised ligand	5 µM	94
O=C(c1ccc(Nc2nccc(-c3cc4ccccc4s3)n2)cc1)N1CCC(N2CCCC2)CC1	KIT D816V	binding, competition with immobilised ligand	1 µM	15
Nc1ncc2c(n1)-c1c([nH]c3ccc(C#CC4CC4)cc13)CCCC2	KIT L576P	binding, competition with immobilised ligand	1 µM	100
C=CC(=O)N1CCC(C(=O)NCC(=O)N2CCN(c3nc(-c4cnc(N)nc4C(F)F)nc(N4CCOCC4)n3)CC2)CC1	KIT T670I/V559D	binding, competition with immobilised ligand	1 µM	82
CCc1ccccc1C(=O)Nc1n[nH]c2c(C)c(F)c(C3C(C#N)=C(C)N(C)C(C)=C3C#N)cc12	KIT	cell-free assay, competition with immobilised ligand	1 µM	84
CCN1CCN(Cc2ccc(C(=O)Nc3ccc(C)c(Oc4ccc5c(c4)CC(=O)N5)c3)cc2C(F)(F)F)CC1	KIT	binding, competition with immobilised ligand	1 µM	0.85
COc1cnc(Nc2cccc(S(N)(=O)=O)c2)nc1N1CCN(c2ccccc2)CC1	KIT V559D/V654A	binding, competition with immobilised ligand	1 µM	97
CN1CCN(c2ccc(Nc3nccc(-c4cccc([N+](=O)[O-])c4)n3)cc2C(F)(F)F)CC1	KIT L576P	binding	10 µM	0.05
C[C@H]1CCN(c2nccc(-c3cnn4ncccc34)n2)C1	KIT A829P	binding	1 µM	83
C[C@@H](c1ccc(-n2cnc3c(N)ncnc32)cc1)N1CCc2nn(C)c(Cc3ccccc3)c2C1=O	KIT T670I/V559D	binding, competition with immobilised ligand	0.1 µM	99
COc1ccnn2ncc(-c3ccnc(N(C)C)n3)c12	KIT V559D	binding	1 µM	100
O=C(NCC1CCOCC1)c1n[nH]cc1NC(=O)c1c(F)cccc1F	KIT autoinhibited	binding, competition with immobilised ligand	1 µM	100
